The values that follow come from ChEMBL document CHEMBL4043093, “2-Oxo-3, 4-dihydropyrimido[4, 5-d]pyrimidinyl derivatives as new irreversible pan fibroblast growth factor receptor (FGFR) inhibitors” (Eur J Med Chem, 2017).

In test [1] the target is Peripheral plasma membrane protein CASK (Homo sapiens) (UniProt O14936). As to the kind of experiment: Inhibition of wild-type human partial length CASK (M1 to H315 residues) expressed in HEK293 cells assessed as residual activity at 1000 nM after 30 mins by Kinomescan method relative to control. The test is classed as cell-based.
Test [2] addresses Tyrosine-protein kinase SYK (Homo sapiens) (UniProt P43405). As to the kind of experiment: Inhibition of wild-type human partial length SYK (D354 to N635 residues) expressed in Escherichia coli BL21 assessed as residual activity at 1000 nM after 30 mins by Kinomescan method relative to control.
Test [3] addresses Activin receptor type-2B (Homo sapiens) (UniProt Q13705). The experiment in a line: Inhibition of wild-type human ACVR2B (H169 to D504 residues) expressed in Escherichia coli BL21 assessed as residual activity at 1000 nM after 30 mins by Kinomescan method relative to control. In short, it runs like this: (§1)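 Single-point screen at a fixed 1 µM, run within a 456-kinase DiscoveRx KINOMEscan panel. Each kinase's read-out is Percent Control, i.e. signal relative to a control without compound. Hits were scored by a Percent Control < 35 cut-off, and an S(35) selectivity score was calculated across the non-mutant kinases.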

Test [4] concerns the target Serine/threonine-protein kinase 10 (Homo sapiens) (UniProt O94804). As to the kind of experiment: Inhibition of wild-type human partial length LOK (E16 to V314 residues) expressed in Escherichia coli BL21 assessed as residual activity at 1000 nM after 30 mins by Kinomescan method relative to control.
Test [5] has as its target Phosphatidylinositol 4-phosphate 3-kinase C2 domain-containing subunit beta (Homo sapiens) (UniProt O00750). The experiment in a line: Inhibition of wild-type human partial length PIK3C2B (M1 to L1634 residues) expressed in HEK293 cells assessed as residual activity at 1000 nM after 30 mins by Kinomescan method relative to control. The test is classed as cell-based.
Test [6] addresses Interleukin-1 receptor-associated kinase 3 (Homo sapiens) (UniProt Q9Y616). The experiment in a line: Inhibition of wild-type human partial length IRAK3 (V147 to E596 residues) expressed in Escherichia coli BL21 assessed as residual activity at 1000 nM after 30 mins by Kinomescan method relative to control.
In test [7] the target is Ephrin type-A receptor 3 (Homo sapiens) (UniProt P29320). As to the kind of experiment: Inhibition of wild-type human partial length EPHA3 (D604 to K889 residues) expressed in Escherichia coli BL21 assessed as residual activity at 1000 nM after 30 mins by Kinomescan method relative to control.
Ephrin type-A receptor 3 (Homo sapiens), sequence (P29320 whole entry, the tested form may be a part): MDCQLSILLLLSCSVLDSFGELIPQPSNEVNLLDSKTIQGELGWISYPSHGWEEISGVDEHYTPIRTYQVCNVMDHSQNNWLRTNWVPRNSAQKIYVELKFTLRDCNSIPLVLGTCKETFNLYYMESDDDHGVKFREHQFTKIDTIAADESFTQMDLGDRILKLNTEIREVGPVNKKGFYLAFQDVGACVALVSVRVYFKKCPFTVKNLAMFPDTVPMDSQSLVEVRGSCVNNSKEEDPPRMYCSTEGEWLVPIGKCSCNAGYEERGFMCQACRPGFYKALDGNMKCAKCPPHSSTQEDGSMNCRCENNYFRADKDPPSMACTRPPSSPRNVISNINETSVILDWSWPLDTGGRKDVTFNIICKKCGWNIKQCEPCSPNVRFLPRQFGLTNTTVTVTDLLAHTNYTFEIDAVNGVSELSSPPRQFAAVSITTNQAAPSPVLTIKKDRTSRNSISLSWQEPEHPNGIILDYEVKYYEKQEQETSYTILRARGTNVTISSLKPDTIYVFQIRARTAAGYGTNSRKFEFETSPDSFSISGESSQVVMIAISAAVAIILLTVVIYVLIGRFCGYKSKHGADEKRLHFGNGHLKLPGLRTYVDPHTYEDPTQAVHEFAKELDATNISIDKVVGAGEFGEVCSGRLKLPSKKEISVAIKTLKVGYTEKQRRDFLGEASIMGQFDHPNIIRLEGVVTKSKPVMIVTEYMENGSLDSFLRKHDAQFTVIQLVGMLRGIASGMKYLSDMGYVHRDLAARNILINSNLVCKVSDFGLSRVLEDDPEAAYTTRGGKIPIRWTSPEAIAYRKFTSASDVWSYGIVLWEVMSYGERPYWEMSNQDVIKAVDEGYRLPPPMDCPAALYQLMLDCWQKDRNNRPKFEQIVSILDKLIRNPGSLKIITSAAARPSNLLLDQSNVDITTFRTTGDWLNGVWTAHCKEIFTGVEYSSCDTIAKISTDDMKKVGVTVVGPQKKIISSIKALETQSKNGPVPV
In test [8] the target is Tyrosine-protein kinase JAK1 (Homo sapiens) (UniProt P23458). The experiment in a line: Inhibition of wild-type human partial length JAK1 JH1 catalytic domain (V856 to K1154 residues) expressed in Escherichia coli BL21 assessed as residual activity at 1000 nM after 30 mins by Kinomescan method relative to control.
Test [9] concerns the target Serine/threonine-protein kinase 3 (Homo sapiens) (UniProt Q13188). As to the kind of experiment: Inhibition of wild-type human partial length MST2 (D17 to E318 residues) expressed in Escherichia coli BL21 assessed as residual activity at 1000 nM after 30 mins by Kinomescan method relative to control.
Test [10] concerns the target Uncharacterized serine/threonine-protein kinase SBK3 (Homo sapiens) (UniProt P0C264). As to the kind of experiment: Inhibition of wild-type human partial length SgK110 (L22 to R329 residues) expressed in Escherichia coli BL21 assessed as residual activity at 1000 nM after 30 mins by Kinomescan method relative to control.
The target of test [11] is Casein kinase I isoform alpha-like (Homo sapiens) (UniProt Q8N752). As to the kind of experiment: Inhibition of wild-type human full length CSNK1A1L (M1 to N337 residues) expressed in Escherichia coli BL21 assessed as residual activity at 1000 nM after 30 mins by Kinomescan method relative to control. In short, it runs like this:
as §1

Test [12] concerns Epidermal growth factor receptor (Homo sapiens), P00533 [G719S]. As to the kind of experiment: Inhibition of human partial length EGFR G719S mutant (R669 to V1011 residues) expressed in Escherichia coli BL21 assessed as residual activity at 1000 nM after 30 mins by Kinomescan method relative to control. In short, it runs like this:
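KINOMEscan binding panel of 456 kinases, with the test compound at a single concentration of 1 µM. Read-out is Percent Control.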

Test [13] addresses Serine/threonine-protein kinase 24 (Homo sapiens) (UniProt Q9Y6E0). The experiment in a line: Inhibition of wild-type human partial length MST3 (A30 to S311 residues) expressed in Escherichia coli BL21 assessed as residual activity at 1000 nM after 30 mins by Kinomescan method relative to control.
For test [14], the target named is Protein-tyrosine kinase 2-beta (Homo sapiens) (UniProt Q14289). The experiment in a line: Inhibition of wild-type human full length PYK2 (M1 to E967 residues) expressed in Escherichia coli BL21 assessed as residual activity at 1000 nM after 30 mins by Kinomescan method relative to control. In outline:
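Single-concentration screen at 1 µM against a 456-kinase panel (KINOMEscan). Read-out is Percent Control for each kinase. Across the 403 non-mutant kinases, an S(35) selectivity score was derived as the fraction of kinases with Percent Control < 35.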

Test [15] addresses Mitogen-activated protein kinase kinase kinase kinase 1 (Homo sapiens) (UniProt Q92918). As to the kind of experiment: Inhibition of wild-type human full length HPK1 (M1 to R799 residues) expressed in Escherichia coli BL21 assessed as residual activity at 1000 nM after 30 mins by Kinomescan method relative to control. In short, it runs like this: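 Single-concentration screen at 1 µM across a 456-kinase KINOMEscan panel. The read-out is Percent Control for each kinase.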

For test [16], the target named is Ephrin type-A receptor 4 (Homo sapiens) (UniProt P54764). As to the kind of experiment: Inhibition of wild-type human partial length EPHA4 (T601 to R897 residues) expressed in Escherichia coli BL21 assessed as residual activity at 1000 nM after 30 mins by Kinomescan method relative to control.
The target in test [17] is Serine/threonine-protein kinase PAK 1 (Homo sapiens) (UniProt Q13153). The experiment in a line: Inhibition of wild-type human partial length PAK1 (S149 to H545 residues) expressed in Escherichia coli BL21 assessed as residual activity at 1000 nM after 30 mins by Kinomescan method relative to control.
The target in test [18] is Ephrin type-B receptor 1 (Homo sapiens) (UniProt P54762). The experiment in a line: Inhibition of wild-type human partial length EPHB1 (P589 to T911 residues) expressed in Escherichia coli BL21 assessed as residual activity at 1000 nM after 30 mins by Kinomescan method relative to control.
Test [19] concerns the target Phosphatidylinositol 3-kinase C2 domain-containing subunit gamma (Homo sapiens) (UniProt O75747). As to the kind of experiment: Inhibition of wild-type human partial length PIK3C2G (M1 to I1446 residues) expressed in HEK293 cells assessed as residual activity at 1000 nM after 30 mins by Kinomescan method relative to control. It is filed as cell-based.
Test [20] has as its target Muscle, skeletal receptor tyrosine-protein kinase (Homo sapiens) (UniProt O15146). As to the kind of experiment: Inhibition of wild-type human partial length MUSK (M553 to V869 residues) expressed in Escherichia coli BL21 assessed as residual activity at 1000 nM after 30 mins by Kinomescan method relative to control.

Phosphatidylinositol 3-kinase C2 domain-containing subunit gamma (Homo sapiens), sequence (O75747 whole entry, the tested form may be a part): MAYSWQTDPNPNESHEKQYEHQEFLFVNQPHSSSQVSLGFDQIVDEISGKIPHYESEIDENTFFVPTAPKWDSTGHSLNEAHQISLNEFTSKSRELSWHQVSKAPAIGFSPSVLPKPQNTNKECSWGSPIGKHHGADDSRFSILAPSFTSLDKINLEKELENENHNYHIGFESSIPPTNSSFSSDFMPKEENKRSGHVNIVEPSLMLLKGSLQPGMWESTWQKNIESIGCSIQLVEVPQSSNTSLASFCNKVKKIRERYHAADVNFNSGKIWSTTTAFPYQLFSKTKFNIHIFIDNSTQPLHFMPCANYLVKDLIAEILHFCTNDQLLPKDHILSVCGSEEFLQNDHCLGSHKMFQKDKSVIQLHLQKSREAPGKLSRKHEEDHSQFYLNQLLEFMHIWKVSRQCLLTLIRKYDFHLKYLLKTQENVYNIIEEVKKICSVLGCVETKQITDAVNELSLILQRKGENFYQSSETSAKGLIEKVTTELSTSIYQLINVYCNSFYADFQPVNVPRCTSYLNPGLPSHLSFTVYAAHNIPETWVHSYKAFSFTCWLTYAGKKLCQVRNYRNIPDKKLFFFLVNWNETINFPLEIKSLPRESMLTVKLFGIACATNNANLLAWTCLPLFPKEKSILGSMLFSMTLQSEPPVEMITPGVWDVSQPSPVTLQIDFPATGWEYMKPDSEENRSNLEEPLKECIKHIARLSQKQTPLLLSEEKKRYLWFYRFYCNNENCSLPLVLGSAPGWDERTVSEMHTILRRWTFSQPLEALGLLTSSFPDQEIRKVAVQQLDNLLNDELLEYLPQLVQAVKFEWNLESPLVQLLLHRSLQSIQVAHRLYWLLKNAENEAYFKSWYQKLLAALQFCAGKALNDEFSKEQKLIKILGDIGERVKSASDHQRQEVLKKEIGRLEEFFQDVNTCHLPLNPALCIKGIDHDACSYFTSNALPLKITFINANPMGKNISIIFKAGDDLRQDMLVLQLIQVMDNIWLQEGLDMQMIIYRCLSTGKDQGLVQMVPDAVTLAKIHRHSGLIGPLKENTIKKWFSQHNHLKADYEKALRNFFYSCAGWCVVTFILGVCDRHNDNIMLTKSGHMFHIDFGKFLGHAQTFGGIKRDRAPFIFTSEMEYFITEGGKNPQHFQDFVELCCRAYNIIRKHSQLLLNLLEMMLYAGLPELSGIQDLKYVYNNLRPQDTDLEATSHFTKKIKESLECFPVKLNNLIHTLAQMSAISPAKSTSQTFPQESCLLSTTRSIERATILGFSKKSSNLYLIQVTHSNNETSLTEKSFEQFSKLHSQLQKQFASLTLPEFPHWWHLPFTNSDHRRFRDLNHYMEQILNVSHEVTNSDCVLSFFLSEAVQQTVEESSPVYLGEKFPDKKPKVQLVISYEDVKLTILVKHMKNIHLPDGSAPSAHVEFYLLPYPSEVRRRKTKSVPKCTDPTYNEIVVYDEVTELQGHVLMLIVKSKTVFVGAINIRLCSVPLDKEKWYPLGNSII
Casein kinase I isoform alpha-like (Homo sapiens), sequence (Q8N752 whole entry, the tested form may be a part, canonical isoform): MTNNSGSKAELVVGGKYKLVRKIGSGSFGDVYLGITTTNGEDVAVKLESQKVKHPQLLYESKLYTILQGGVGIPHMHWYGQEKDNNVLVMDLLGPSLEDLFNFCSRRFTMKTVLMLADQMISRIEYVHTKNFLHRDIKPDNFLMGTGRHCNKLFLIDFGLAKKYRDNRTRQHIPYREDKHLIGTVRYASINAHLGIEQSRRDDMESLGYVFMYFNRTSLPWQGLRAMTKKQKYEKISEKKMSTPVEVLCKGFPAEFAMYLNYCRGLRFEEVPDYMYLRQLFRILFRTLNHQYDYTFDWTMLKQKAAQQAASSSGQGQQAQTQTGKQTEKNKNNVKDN
Muscle, skeletal receptor tyrosine-protein kinase (Homo sapiens), sequence (O15146 whole entry, the tested form may be a part): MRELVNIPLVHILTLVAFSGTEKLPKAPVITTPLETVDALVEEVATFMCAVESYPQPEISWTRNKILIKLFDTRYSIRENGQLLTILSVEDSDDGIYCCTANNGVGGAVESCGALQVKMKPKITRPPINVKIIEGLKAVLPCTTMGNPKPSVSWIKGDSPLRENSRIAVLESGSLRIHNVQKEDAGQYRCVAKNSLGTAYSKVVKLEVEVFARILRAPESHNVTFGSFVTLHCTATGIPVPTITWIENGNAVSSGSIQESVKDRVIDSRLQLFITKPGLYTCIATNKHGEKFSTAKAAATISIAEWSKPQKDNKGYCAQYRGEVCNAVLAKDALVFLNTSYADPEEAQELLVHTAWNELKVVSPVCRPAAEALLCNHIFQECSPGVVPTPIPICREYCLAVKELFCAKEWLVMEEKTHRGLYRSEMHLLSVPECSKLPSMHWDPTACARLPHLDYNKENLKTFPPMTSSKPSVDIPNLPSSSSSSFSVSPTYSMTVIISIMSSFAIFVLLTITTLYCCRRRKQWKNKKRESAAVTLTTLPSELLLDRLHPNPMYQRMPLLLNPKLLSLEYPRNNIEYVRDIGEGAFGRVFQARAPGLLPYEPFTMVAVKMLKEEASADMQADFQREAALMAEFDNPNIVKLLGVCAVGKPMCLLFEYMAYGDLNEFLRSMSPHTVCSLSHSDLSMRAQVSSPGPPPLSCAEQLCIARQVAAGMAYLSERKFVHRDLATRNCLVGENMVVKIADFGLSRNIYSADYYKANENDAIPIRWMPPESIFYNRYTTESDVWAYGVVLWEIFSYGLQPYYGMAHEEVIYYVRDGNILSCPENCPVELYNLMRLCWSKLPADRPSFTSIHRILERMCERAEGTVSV
Interleukin-1 receptor-associated kinase 3 (Homo sapiens), sequence (Q9Y616 whole entry, the tested form may be a part): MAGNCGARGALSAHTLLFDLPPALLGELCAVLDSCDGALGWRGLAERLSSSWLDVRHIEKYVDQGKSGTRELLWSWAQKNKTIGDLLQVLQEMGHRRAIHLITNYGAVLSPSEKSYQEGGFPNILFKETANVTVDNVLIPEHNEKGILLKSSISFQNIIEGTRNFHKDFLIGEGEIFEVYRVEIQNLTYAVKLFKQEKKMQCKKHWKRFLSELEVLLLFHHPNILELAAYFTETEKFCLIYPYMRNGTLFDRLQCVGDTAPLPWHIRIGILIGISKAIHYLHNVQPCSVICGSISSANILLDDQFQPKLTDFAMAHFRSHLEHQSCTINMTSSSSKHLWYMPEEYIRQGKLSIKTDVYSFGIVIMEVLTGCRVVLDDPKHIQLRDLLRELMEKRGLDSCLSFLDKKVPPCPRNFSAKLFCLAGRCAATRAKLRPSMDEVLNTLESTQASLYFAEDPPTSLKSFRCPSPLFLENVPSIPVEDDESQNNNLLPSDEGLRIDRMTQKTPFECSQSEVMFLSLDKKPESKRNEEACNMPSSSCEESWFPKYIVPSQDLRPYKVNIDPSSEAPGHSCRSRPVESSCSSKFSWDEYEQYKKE
Activin receptor type-2B (Homo sapiens), sequence (Q13705 whole entry, the tested form may be a part): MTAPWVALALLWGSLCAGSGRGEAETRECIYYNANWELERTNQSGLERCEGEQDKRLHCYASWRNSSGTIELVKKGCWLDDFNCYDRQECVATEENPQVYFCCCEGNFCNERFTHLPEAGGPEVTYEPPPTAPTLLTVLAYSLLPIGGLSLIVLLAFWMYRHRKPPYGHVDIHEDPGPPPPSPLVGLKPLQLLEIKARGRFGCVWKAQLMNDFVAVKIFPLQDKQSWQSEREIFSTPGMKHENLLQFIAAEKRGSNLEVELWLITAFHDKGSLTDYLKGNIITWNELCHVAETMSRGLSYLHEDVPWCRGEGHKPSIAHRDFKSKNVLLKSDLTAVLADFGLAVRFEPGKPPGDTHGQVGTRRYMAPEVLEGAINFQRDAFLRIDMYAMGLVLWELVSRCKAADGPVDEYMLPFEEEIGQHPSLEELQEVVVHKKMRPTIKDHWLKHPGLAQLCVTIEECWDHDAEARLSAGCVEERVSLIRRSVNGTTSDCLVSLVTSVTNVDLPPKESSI

As for `COc1cc(OC)c(Cl)c(N2Cc3cnc(Nc4ccc(F)cc4)nc3N(C3CCN(C(=O)/C=C/CN(C)C)CC3)C2=O)c1Cl`, the Activity in [1] is 96%; in test [2] it was 100%; in [3], 98%; in test [4], 34%; in test [5] it was 89%; in [6], 100%. Also, the Activity is 100% in test [7]; 93% in test [8]; 64% in [9]; 100% in test [10]; 100% in [11]; 87% in test [12]. In addition, the Activity was 68% in test [13]; 91% in test [14]; 32% in test [15]; 100% in test [16]; 100% in test [17]; 100% in test [18]. Further, the results for the Activity in [19] and in test [20] were 95% and 94%, respectively.
